From ChEMBL document CHEMBL1139172, “Identification, synthesis, and biological evaluation of novel pyrazoles as low molecular weight luteinizing hormone receptor agonists” (Bioorg Med Chem Lett, 2007)

Assays:
[1] = biological target: T1, Lutropin-choriogonadotropic hormone receptor (Homo sapiens, UniProt P22888); assay: Agonist activity at human LH receptor expressed in CHO cells assessed as production of cAMP after 60 mins by SPA relative to luteinizing harmone; assay type: functional, cell-based
[2] = biological target: T1, Lutropin-choriogonadotropic hormone receptor; assay: Agonist activity at human LH receptor expressed in CHO cells assessed as production of cAMP after 60 mins by SPA; assay type: functional, cell-based
[3] = system: Rattus norvegicus; assay: Induction of testosterone in Sprague-Dawley rat at 4 to 32 mg/kg, ip by radioimmunoassay; assay type: functional, organism-based
Summary of the method: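 Adult Sprague–Dawley rats implanted subcutaneously in the scapular region on day 1 with a 7-day slow-release pellet of 7.5 mg diethylstilbestrol. Two days later, ip injection of 0, 4, 16 or 32 mg/kg; 3 rats per group. Blood taken by retro-orbital plexus 2 h after dosing; serum frozen at -80 °C. Testosterone measured by ELISA (legend says radioimmunoassay), with standard deviations.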

[4] = biological target: Lutropin-choriogonadotropic hormone receptor (Rattus norvegicus) (UniProt P16235); assay: Efficacy at LH receptor in Sprague-Dawley rat Leydig cells assessed as production of testosterone after 3 hrs; assay type: cell-based
Summary of the method: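 Leydig cells from male Sprague–Dawley rats aged 21–40 days. Decapsulated testis digested 15 min at 37 °C, 5% CO2, in phenol red-free DMEM/F12 with 0.1% collagenase. Washed cells plated at 350,000/well in phenol red-free DMEM/F12 with 0.1% BSA and stimulated 3 h. After centrifugation, medium testosterone measured by ELISA. ED50 and efficacy derived.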

T1 sequence (P22888 whole entry): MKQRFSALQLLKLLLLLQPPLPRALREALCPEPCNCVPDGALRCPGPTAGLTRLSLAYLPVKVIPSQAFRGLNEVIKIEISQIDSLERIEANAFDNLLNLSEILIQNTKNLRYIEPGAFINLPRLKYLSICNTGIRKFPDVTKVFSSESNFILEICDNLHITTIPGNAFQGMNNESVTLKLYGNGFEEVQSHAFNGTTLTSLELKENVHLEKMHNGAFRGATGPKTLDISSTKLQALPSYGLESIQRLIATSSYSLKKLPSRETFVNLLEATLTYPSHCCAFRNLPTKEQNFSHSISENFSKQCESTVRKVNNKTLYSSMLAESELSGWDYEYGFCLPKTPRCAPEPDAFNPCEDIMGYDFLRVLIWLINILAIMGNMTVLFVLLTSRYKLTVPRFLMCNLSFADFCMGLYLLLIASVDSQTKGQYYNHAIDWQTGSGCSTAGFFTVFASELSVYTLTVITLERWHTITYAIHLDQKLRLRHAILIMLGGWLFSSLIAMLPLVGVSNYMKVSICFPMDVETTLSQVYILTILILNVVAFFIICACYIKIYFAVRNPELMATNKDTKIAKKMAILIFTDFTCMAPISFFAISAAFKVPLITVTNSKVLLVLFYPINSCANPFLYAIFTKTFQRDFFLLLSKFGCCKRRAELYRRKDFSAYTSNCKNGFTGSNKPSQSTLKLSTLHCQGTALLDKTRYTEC
Chain of Lutropin-choriogonadotropic hormone receptor (Rattus norvegicus) (P16235 whole entry): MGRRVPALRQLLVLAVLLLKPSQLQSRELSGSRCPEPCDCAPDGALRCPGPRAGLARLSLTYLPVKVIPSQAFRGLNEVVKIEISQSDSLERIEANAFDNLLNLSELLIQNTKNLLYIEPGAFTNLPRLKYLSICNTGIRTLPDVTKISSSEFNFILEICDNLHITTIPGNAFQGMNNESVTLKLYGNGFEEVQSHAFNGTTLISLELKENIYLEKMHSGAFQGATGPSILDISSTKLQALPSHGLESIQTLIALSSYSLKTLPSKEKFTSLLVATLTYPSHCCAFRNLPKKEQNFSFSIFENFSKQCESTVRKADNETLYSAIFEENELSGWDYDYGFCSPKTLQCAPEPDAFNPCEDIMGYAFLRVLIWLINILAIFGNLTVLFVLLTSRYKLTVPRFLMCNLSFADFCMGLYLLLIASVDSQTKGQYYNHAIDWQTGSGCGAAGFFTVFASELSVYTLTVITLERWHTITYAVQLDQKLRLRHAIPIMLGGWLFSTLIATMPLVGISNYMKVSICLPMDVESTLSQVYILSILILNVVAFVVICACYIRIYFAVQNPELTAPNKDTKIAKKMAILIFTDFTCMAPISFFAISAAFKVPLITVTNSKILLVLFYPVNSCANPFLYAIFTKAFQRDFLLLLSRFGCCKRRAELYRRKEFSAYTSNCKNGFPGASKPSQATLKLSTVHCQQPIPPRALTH

Structure (SMILES) | Activity [1] | EC50 [2] | ED50 [4] | Efficacy [4] | Activity [3]
CC(C)(C)Oc1ccc(C[C@H](NC(=O)CCCCc2cc(-c3cccnc3)nn2-c2ccc(C(C)(C)C)cc2)C(N)=O)cc1 | 72% | 12100 nM | – | – | –
CC(C)(C)c1ccc(-n2nc(-c3ccccn3)cc2CCCCCC(=O)N[C@H](C(N)=O)c2ccc(O)cc2)cc1 | 78% | 170 nM | – | – | –
CC(C)(C)c1ccc(-n2nc(-c3cc4ccccc4cn3)cc2-c2cccc(C(=O)N[C@@H](Cc3ccc(O)cc3)C(N)=O)c2)cc1 | 19% | 500 nM | – | – | –
CC(C)(C)c1ccc(-n2nc(-c3ccccn3)cc2CCCCCC(=O)N[C@@H](Cc2cccc(O)c2)C(N)=O)cc1 | 41% | 150 nM | – | – | –
CC(C)(C)c1ccc(-n2nc(-c3cccnc3)cc2CCCCC(=O)NCCc2ccc(O)cc2)cc1 | 45% | 80 nM | – | – | –

Second part, led by results:

Activity [1] | EC50 [2] | ED50 [4] | Efficacy [4] | Structure (SMILES) | Activity [3]
– | > 100000 nM | – | – | CC(C)(C)c1ccc(-n2nc(-c3cccnc3)cc2CCC(=O)N[C@@H](Cc2ccc(O)cc2)C(N)=O)cc1 | –
66% | 190 nM | – | – | CC(C)(C)c1ccc(-n2nc(-c3ccncc3)cc2CCCCC(=O)N[C@H](CC(N)=O)Cc2ccc(O)cc2)cc1 | –
70% | 20 nM | 1310 nM | 78% | CC(C)(C)c1ccc(-n2nc(-c3cccnc3)cc2CCCCC(=O)N[C@@H](Cc2ccc(O)cc2)C(N)=O)cc1 | Dose-dependent effect
– | > 100000 nM | – | – | CC(C)(C)c1ccc(-n2nc(-c3ccncc3)cc2NCCCC(=O)N[C@@H](Cc2ccc(O)cc2)C(N)=O)cc1 | –
55% | 250 nM | – | – | CC(C)(C)c1ccc(-n2nc(-c3ccncc3)cc2CCCCC(=O)N[C@@H](Cc2ccc(O)cc2)C(N)=O)cc1 | –
– | 2300 nM | – | – | CC(C)(C)c1ccc(-n2nc(CCCCC(=O)N[C@@H](Cc3ccc(O)cc3)C(N)=O)cc2-c2ccncc2)cc1 | –
